Key:
[1] = test system: HeLa cells; assay: Rescue of DNMDP induced cytotoxicity; format: cell-based, human; settings: 48 hours; for competition with DNMDP (rescue): up to 10 µM; for rescue of DNMDP cytotoxicity: DNMDP in combination, dose response; for rank in bioactives screen for rescue of cell death induced by DNMDP: 20 µM compound with 30 nM DNMDP, 1600 compounds
Procedure, shortened: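 HeLa cells (1000/well, 384-well) in DMEM with 10% FBS and 1% Pen/Strep. 24 h after plating, 1600 bioactives added at 20 µM together with cytotoxic agent at 30 nM final; 48 h incubation. Follow-up combinations used indicated PDE3/pan-PDE inhibitor concentrations with single data points. CellTiter-Glo viability expressed as percentage of untreated DMSO control.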

[2] = test system: MCF7 cells; assay: Compound sensitivity testing; format: cell-based; settings: Homo sapiens, MCF7, 48 h
Procedure, shortened: (§1)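 Cells per 384-well: A549 1000 (RPMI), HeLa 1000 (DMEM), MCF-7 500 (DMEM), PC3 4000 (F12-K), NCI-H2122 1000 (RPMI), NCI-H1563 1500 (RPMI); all with 10% FBS. Test compound added 24 h after plating, 48 h exposure. Readout: 25% CellTiter-Glo in PBS, 10 min, luminescence, normalized to DMSO. Dose curves: mean of 8 replicates ± s.d.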

[3] = test system: A549 cells; assay: Cell viability; format: cell-based; settings: Homo sapiens, A549, 48 h
Procedure, shortened: as §1

[4] = test system: NCI-H2122 cells; assay: Compound sensitivity testing; format: cell-based; settings: Homo sapiens, NCI-H2122, 48 h
Procedure, shortened: as §1

[5] = test system: PC3 cells; assay: Compound sensitivity testing; format: cell-based; settings: Homo sapiens, PC-3, 48 h
Procedure, shortened: as §1

[6] = test system: 766 genomically characterized cancer cell lines; assay: Large-scale cell-line viability measurements; format: cell-based, human; settings: of 766 cancer cell lines, 72 hours, 66.4 µM to 2 nM
Procedure, shortened: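 500 cells/well in 1536-well plates, each line in its preferred medium; overnight incubation. Test compound acoustically dispensed at 16 concentrations, 66.4 µM–2 nM, 2-fold steps, in duplicate. After 72 h, ATP measured by CellTiter-Glo, normalized to media-only and DMSO wells. Curves fit to 2- or 3-parameter sigmoids. Sensitivity metric: AUC of optimal 8-point curve by numeric integration.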

[7] = test system: HeLa cells; assay: Caspase activity; format: cell-based, human; settings: 48 hours (caspase), 36 hours (PARP)
Procedure, shortened: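 HeLa cells (1000/well, 384-well) in growth medium with 10% FBS; test compound added 24 h after plating. Caspase: 48 h exposure, Caspase-Glo added, luminescence read. PARP: 36 h exposure to test compound or staurosporine; NP-40 lysis; immunoblot for PARP (1:1000) and actin (1:20,000), infrared imaging.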

[8] = target: 234 kinases; assay: Millipore KinaseProfiler panel; format: biochemical, human; settings: 10 µM DNMDP
[9] = test system: NCI-H1734 cells; assay: Cell viability; format: cell-based, human; settings: NCI-H1734 versus A549, 48 hours
[10] = test system: NCI-H1563 cells; assay: Compound sensitivity testing; format: cell-based; settings: Homo sapiens, NCI-H1563, 48 h
Procedure, shortened: as §1

[11] = test system: PDE3A complex with V5-tagged SIRT7 and SLFN12; assay: PDE3A immunoprecipitation and V5 immunoblot; format: cell-based, human; settings: HeLa, 10 µM, 4 hours, co-immunoprecipitation
Procedure, shortened: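 HeLa cells transfected with V5-tagged SIRT7, SLFN12 or GFP constructs. At 72 h, treated 4 h with 10 µM test compound or trequinsin. Lysis in ModRipa (1% NP-40, 50 mM Tris-HCl pH 7.8, 150 mM NaCl, 0.1% deoxycholate, 1 mM EDTA). 2 mg lysate with 1 µg anti-PDE3A overnight at 4 °C, then Protein A/G beads 1 h. LDS elution; immunoblots for V5 (1:5000) and PDE3A (1:1000).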

[12] = test system: HeLa cells; assay: Compound sensitivity testing; format: cell-based, human; settings: for activity compared with (R)-DNMDP: cell viability, (R)-des-nitro analogues
Procedure, shortened: as §1

[13] = target: PDE3A (Homo sapiens, UniProt Q14432); assay: Linker-affinity purification with DNMDP-2L resin and PDE3A immunoblot; format: binding; settings: HeLa cell lysate, 10 µM competitor
Chain of PDE3A (Q14432 whole entry): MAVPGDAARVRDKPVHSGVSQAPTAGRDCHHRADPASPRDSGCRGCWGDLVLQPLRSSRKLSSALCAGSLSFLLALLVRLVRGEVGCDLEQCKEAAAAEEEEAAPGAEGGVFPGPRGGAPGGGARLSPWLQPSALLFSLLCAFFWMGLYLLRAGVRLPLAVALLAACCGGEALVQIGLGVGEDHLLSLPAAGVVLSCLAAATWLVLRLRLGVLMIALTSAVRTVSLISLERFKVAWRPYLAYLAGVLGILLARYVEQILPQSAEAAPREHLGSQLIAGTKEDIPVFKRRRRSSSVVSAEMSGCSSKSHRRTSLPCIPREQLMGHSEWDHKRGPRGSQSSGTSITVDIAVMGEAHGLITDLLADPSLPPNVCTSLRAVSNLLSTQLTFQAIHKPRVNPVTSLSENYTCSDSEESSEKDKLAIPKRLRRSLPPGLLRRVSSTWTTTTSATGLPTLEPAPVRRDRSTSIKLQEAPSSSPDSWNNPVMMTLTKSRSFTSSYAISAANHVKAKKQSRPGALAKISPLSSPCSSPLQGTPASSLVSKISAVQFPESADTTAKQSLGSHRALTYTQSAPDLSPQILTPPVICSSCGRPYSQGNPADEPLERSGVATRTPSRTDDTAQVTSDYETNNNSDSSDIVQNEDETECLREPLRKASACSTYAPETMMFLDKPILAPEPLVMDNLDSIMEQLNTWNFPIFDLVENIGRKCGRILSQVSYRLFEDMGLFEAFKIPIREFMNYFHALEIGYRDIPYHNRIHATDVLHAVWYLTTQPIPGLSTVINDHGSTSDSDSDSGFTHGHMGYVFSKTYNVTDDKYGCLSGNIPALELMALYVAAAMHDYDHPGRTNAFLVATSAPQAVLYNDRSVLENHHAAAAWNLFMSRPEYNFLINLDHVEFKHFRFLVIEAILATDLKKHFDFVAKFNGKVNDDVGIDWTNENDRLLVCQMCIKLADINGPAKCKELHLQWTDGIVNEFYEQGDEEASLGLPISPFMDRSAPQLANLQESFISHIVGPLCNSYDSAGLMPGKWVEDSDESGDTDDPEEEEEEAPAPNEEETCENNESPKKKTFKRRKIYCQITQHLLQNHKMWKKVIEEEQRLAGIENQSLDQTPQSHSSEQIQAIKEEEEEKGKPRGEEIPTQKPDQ
Procedure, shortened: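 200 µg lysate incubated 4 h with resin-coupled linker analogue, competitor compounds added beforehand. Three washes in buffer with 10 µM compound. Bound protein resolved by SDS-PAGE; anti-PDE3A immunoblot (1:1000, overnight, 4 °C); infrared detection.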

[14] = test system: PDE3; settings: read-out: PDE3 IC50; cited from earlier work

Structure (SMILES): OCCN(CCO)c1nc(N2CCCCC2)c2nc(N(CCO)CCO)nc(N3CCCCC3)c2n1 [dipyridamole]
- competition with DNMDP (rescue) [1]: not effective competitors

Structure (SMILES): CCN(CC)c1ccc(C2=NNC(=O)CC2C)cc1[N+](=O)[O-] (stereo not shown) [DNMDP, 6-(4-(diethylamino)-3-nitrophenyl)-5-methyl-4,5-dihydropyridazin-3(2H)-one]
- EC50 [2]: > 1000 nM
- EC50 [3]: > 1000 nM
- EC50 [4]: 10 to 100 nM
- EC50 [5]: > 1000 nM
- number of cell lines sensitive with a robust Z-score lower than -4 [6]: 22 cell lines
- induction of apoptosis (caspase activity, PARP cleavage) [7]: undergo apoptosis
- kinase inhibition across 234 kinases [8]: no kinase inhibition
- selective toxicity in dose-response retest [9]: specifically toxic to the NCI-H1734 cell line
- EC50 [10]: 10 to 100 nM
- complex formation of V5-tagged SIRT7 and SLFN12 with PDE3A [11]: enhanced complex formation
- EC70 concentration ([12]; HeLa, 48 hours): 30 nM
- EC50 ([12]; Homo sapiens, HeLa, 48 h): 10 to 100 nM

Structure (SMILES): CN(C(=O)CCCOc1ccc2[nH]c(=O)ccc2c1)C1CCCCC1 [cilostamide]
- rescue of DNMDP cytotoxicity [1]: able to rescue DNMDP cytotoxicity in a dose-dependent manner

Structure (SMILES): C[C@@H]1CC(=O)NN=C1c1ccc(NN=C(C#N)C#N)cc1 [levosimendan]
- rank in bioactives screen for rescue of cell death induced by DNMDP [1]: three most potent compounds
- rescue of DNMDP cytotoxicity [1]: able to rescue DNMDP cytotoxicity in a dose-dependent manner

Structure (SMILES): CCCc1nc(C)c2c(=O)[nH]c(-c3cc(S(=O)(=O)N4CCN(CC)CC4)ccc3OCC)nn12 [vardenafil]
- competition with DNMDP (rescue) [1]: not effective competitors

Structure (SMILES): O=C1CCc2cc(OCCCCc3nnnn3C3CCCCC3)ccc2N1 [cilostazol]
- rank in bioactives screen for rescue of cell death induced by DNMDP [1]: three most potent compounds

Structure (SMILES): COc1cc2c(cc1OC)-c1c/c(=N\c3c(C)cc(C)cc3C)n(C)c(=O)n1CC2 [trequinsin]
- blocking of PDE3A binding to the tethered linker analogue [13]: blocked
- effect on HeLa cell viability ([12]; HeLa, up to 10 µM, 48 hours): did not affect HeLa cell viability in any detectable way
- IC50 [14]: 0.25 nM

Structure (SMILES): CCN(CC)c1ccc(C2=NNC(=O)CC2C)cc1 (stereo not shown) [DNMDP-3]
- activity compared with (R)-DNMDP [12]: tested similarly to (R)-DNMDP

Structure (SMILES): CCCc1nn(C)c2c(=O)[nH]c(-c3cc(S(=O)(=O)N4CCN(C)CC4)ccc3OCC)nc12 [sildenafil]
- competition with DNMDP (rescue) [1]: not effective competitors

Structure (SMILES): CC(C)C(=O)c1c(C(C)C)nn2ccccc12 [idubilast]
- competition with DNMDP (rescue) [1]: not effective competitors

Structure (SMILES): Cc1[nH]c(=O)c(C#N)cc1-c1ccncc1 [milrinone]
- rank in bioactives screen for rescue of cell death induced by DNMDP [1]: three most potent compounds
- rescue of DNMDP cytotoxicity [1]: able to rescue DNMDP cytotoxicity in a dose-dependent manner

Structure (SMILES): CCN(CC)c1ccc(C2=NNC(=O)C[C@H]2C)cc1 [DNMDP-2]
- activity compared with (R)-DNMDP [12]: tested similarly to (R)-DNMDP

Structure (SMILES): CCN(CCOCCOCCNC(=O)OC(C)(C)C)c1ccc(C2=NNC(=O)C[C@H]2C)cc1 [DNMDP-2L]
- rescue of DNMDP cytotoxicity [1]: same DNMDP cytotoxicity rescue phenotype as non-cytotoxic PDE3 inhibitors

Reference: article PMC4718766 (Nature chemical biology, 2015)
